Most compounds without a hit are left out; they make up all but 1.7% or so of the library.
Cneo AK release = Cryptococcus neoformans lysis via adenylate kinase release; C. neoformans lysis, adenylate kinase release luminescence, 4 h; normalised: neutral wells 0, clomiphene wells 100; lysis activity, % at 15 µM; 360,000 tested, 0.2% active; AID 651654;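 active = mean lysis activity across replicates of at least 80%, whatever share of replicates individually reach that level; inactive = mean lysis activity below 80%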
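Material – log-phase Cryptococcus neoformans yeast cells · Input – 5 × 10^6 yeast cells/mL · Medium – fresh YPD growth medium · Doses – single compound concentration per well · Timing – static 4 h at 37 °C with compound, 1 h detection · Detection – adenylate kinase release luminescence · Read-out – signal increase indicating cell lysis · Control set – Clomiphene as positive lysis control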
rRNA inh HTS = inhibitors of bacterial rRNA selective over humanized ribosomes | E. coli WT GFP vs humanized-ribosome RFP mutants, fluorescence, 24 h; hits give low values; DMSO median 0, no signal -100 | GFP signal change (wild-type ribosome), % (no concentration beside the values) | 350,000 tested, 1.6% active;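 active = significant combined selectivity score with lowered wild-type GFP, culture density cut under 30%, mutant RFP and density less affected; inactive = any of these conditions unmet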
CaV13 FRET inh = Primary screen for inhibitors of IQ motif and Ca2+-dependent inactivation inhibitor domain binding in CACNA1D, Förster resonance energy transfer in living cells, …. AID 743397. inhibition, % at 12.3 µM. 340,000 tested, 0.098% active. HEK cells, CFP/YFP FRET ICDI-IQ, plate reader, 10 min; percent FRET-ratio fall versus neutral wells;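 active = mean replicate inhibition of at least 30% and at least 1% of replicates passing that level; inconclusive = only one of the two criteria is met; inactive = neither criterion is met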;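 note: 0% = median of the neutral control wells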
F508del corr = correctors of CFTR F508del function in bronchial epithelial cells | CFBE cells, YFP halide quenching; stimulated with forskolin plus potentiator P3; % fluorescence drop versus neutral controls | activity (quench increase), % at 7.58 µM | 350,000 tested, 0.36% active | AID 720511;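 active = mean added fluorescence quench of at least 8% versus neutral control, with both replicates also reaching 8%; inconclusive = only one of the mean or replicate conditions met; inactive = mean below 8% and not both replicates reaching 8%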;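 note: cells transiently co-express mutant CFTR-F508del with the halide-sensitive YFP; corrector assay measuring rescue of mutant channel to the surface after 24 h compound exposure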
The depositor's hits bear a star; ? = inconclusive; nt = no result given; + = active, no number; ! = not confirmed by another sample.

SMILES | Cneo AK release | rRNA inh HTS | CaV13 FRET inh | F508del corr
Cc1noc(C)c1NC(=O)Nc1ccc2c(c1)C(=O)N(C)[C@H]1CC[C@H](CC(=O)N[C@H]3CCN(Cc4ccccc4)C3)O[C@H]1CO2 | 86* | 1 | nt | 1
O=[N+]([O-])c1ccc(CC(Cl)c2ccccn2)cc1 (stereo not drawn) | 2 | -24* | -6 | 0
Cc1cc2c(=Cc3ccc(N(C)C)cc3)c3ccccc3n2[n+]1C | nt | -48 | -7 | -1
Cc1cc(C)c(NC(=O)C2CCC(=O)N2)c(C)c1 (stereo not drawn) | 735* | 12 | -7 | nt
COC(=O)C1(N2C(=O)O[C@@H](Cc3ccccc3)[C@H]2/C=C/C2CC2)CCCC1 | -6 | nt | nt | 2
Cc1sc2nc(CN3CCOCC3)nc(N3CCN(S(=O)(=O)c4ccccc4)CC3)c2c1C | -2 | -24* | -2 | -4
COc1ccccc1N1CCN(C(=O)C(=O)c2cccc([N+](=O)[O-])c2)CC1 | nt | -5 | -5 | 2
C[C@@H]1CCCCO[C@H](CN(C)Cc2ccncc2)[C@H](C)CN([C@@H](C)CO)C(=O)c2cc(NC(=O)Nc3ccccc3)ccc2O1 | -3 | -3 | nt | -2
Cc1nc(C)n(C(Oc2ccc(Cl)cc2Cl)C(=O)C(C)(C)C)n1 (stereo not drawn) | 5 | -18* | 4 | 1
O=C(C[C@@H]1C=C[C@@H](NC(=O)c2cccc(F)c2)[C@H](CO)O1)NCCN1CCCC1 | 95* | 2 | nt | 0
COc1cccc(NC(=O)N(C)C[C@H]2OCc3ccccc3-c3c(n(C)c4ccccc34)C(=O)N([C@H](C)CO)C[C@H]2C)c1 | nt | 1 | -6 | 8.4*!
Cc1ccsc1-c1n[nH]c(=S)n1C1CCCCC1 | nt | -41* | -3 | nt
COCC#Cc1ccc2c(c1)O[C@@H](CN(C)S(=O)(=O)c1cccc(OC)c1)[C@H](C)CN([C@H](C)CO)S2(=O)=O | -1 | 0 | nt | nt
Cc1ccc(NCC(=O)N/N=C/c2cccc(Br)c2)cc1 | -1 | -23* | -2 | 0
CNC[C@@H]1OCCCC[C@H](C)Oc2ccc(N(C)C)cc2C(=O)N([C@@H](C)CO)C[C@@H]1C | nt | 7 | nt | 0
N#CC1(NC(=O)CSc2nc3ccc([N+](=O)[O-])cc3s2)CCCCC1 | nt | -17* | -6 | -3
O=C(N/N=C/c1cccs1)c1ccc(-n2cccc2)cc1 | nt | -23* | 8 | nt
COc1ccc(C(=O)Nc2ccc(S(=O)(=O)N3CCCC3)cc2)cc1 | nt | -32* | 1 | 0
COc1ccc(OCc2cn(CC(=O)c3ccc(O)cc3)nn2)cc1 | 3 | 2 | -3 | -3
Cc1ncc(CSc2nnnn2-c2ccccc2)c(N)n1 | 4 | -21* | -7 | -2
C[C@]12CCC(=O)N1CCc1c2[nH]c2ccccc12 | 3 | nt | nt | -2
COc1ccc(S(=O)(=O)N2CCC(O)(c3ccc(Cl)cc3)CC2)cc1OC | nt | -24* | 0 | -14
Cc1cc(Cl)nc(-n2nc(C)cc2C)n1 | -1 | -32* | -2 | 0
CC(C)NC(=O)N(C)C[C@H]1Oc2ccc(NC(=O)Cc3ccccc3)cc2C(=O)N([C@@H](C)CO)C[C@H]1C | 4 | 2 | nt | -1
CC(C)OC(=O)/C(C#N)=C/c1ccc(-c2ccc(SC(F)F)cc2)o1 | nt | nt | -10 | nt
SMILES | Cneo AK release | rRNA inh HTS | CaV13 FRET inh | F508del corr
C[C@H](CO)N1C[C@H](C)[C@H](CN(C)CC2CCCCC2)Oc2ncc(-c3ccc(F)cc3)cc2C1=O | -2 | 6 | nt | 0
COCC(=O)N1C[C@H](C)[C@H](OC)CN(C)C(=O)c2ccc(NC(=O)Nc3ccccc3)cc2OC[C@H]1C | nt | -4 | nt | nt
CC(C)Oc1cccc(C(=O)C2CCCN(C(=O)c3cc(C(F)(F)F)[nH]n3)C2)c1 (stereo not drawn) | -1 | -29* | -7 | 5
O=C(/C=C/c1ccccc1)c1ccc2c(c1)OCO2 | 0 | -24* | -2 | -1
CCOC(=O)C1CCN(C(=O)c2cc3c(=O)n4cccc(C)c4nc3s2)CC1 | 0 | -19* | -7 | -2
COC(=O)Cc1[nH]n(-c2nc3ccccc3s2)c(=O)c1C(C)=Nc1ccc(Cl)cc1 | nt | -4 | -4 | 1
COc1cccc(NC(=O)N(C)C[C@H]2Oc3cc(-c4ccccc4F)ccc3S(=O)(=O)N([C@@H](C)CO)C[C@H]2C)c1 | -1 | -4 | nt | -2
O=C(C[C@@H]1C=C[C@@H](NC(=O)c2ccc3c(c2)OCO3)[C@H](CO)O1)NCc1ccc(F)cc1 | -2 | 2 | nt | -3
C[C@H](CO)N1C[C@H](C)[C@@H](CN(C)C(=O)c2cccc(F)c2)Oc2cc(C#CC3CCCC3)ccc2S1(=O)=O | nt | 2 | nt | -1
Cc1ccc2nc(SCC(=O)N/N=C/c3ccco3)cc(C)c2c1 | nt | -3 | -3 | -3
COc1cc(OC)cc(C(=O)NC(=S)Nc2ccc3oc(=O)ccc3c2)c1 | 0 | 4 | -4 | 9.6*
O=C(CN1C(=O)NC(Cc2ccccc2)C1=O)Nc1ccc(F)c(Cl)c1 (stereo not drawn) | 0 | -28* | -3 | 0
COc1ccc(S(=O)(=O)N(Cc2cccnc2)Cc2cc3ccccc3[nH]c2=O)cc1 | -1 | -29* | -6 | 2
O=C1c2ccccc2S(=O)(=O)c2cc(N3CCC(C(=O)N4CCCCC4)CC3)ccc21 | nt | -21* | + | 0
N#CCCN(C(=O)COC(=O)c1cc(=O)c2ccccc2o1)c1ccccc1 | 0 | 12 | -6 | 13*
CC(=O)Nc1ccc(N2C(=O)c3cccc4c(O)ccc(c34)C2=O)cc1 | -1 | 31 | -27 | 5
COc1ccc(N2CCN(Cc3nc(-c4ccccc4)no3)CC2)cc1 | nt | -19* | -7 | 0
CC=Cc1ccc2n(c1=O)C[C@H]1[C@H](CO)[C@@H](C(=O)N[C@@H](C)c3ccccc3)[C@@H]2N1CC1CC1 (mixture of isomers) | -1 | -1 | nt | 2
O=C(C[C@H]1CC[C@@H]2[C@H](COC[C@H](O)CN2C(=O)Nc2ccc(Cl)cc2)O1)NCC1CC1 | -2 | -24* | nt | 0
CNC(=O)CC1C(=O)N(c2ccc(F)cc2)C(=S)N1NC(=O)c1ccc(Cl)cc1 (stereo not drawn) | 0 | -11 | -5 | 8.0*
CC(/C=C1\SC(=S)N(NC(=O)c2ccncc2)C1=O)=C\c1ccccc1 | 0 | -32* | -19 | 0
Cc1ccc(NC(=O)Nc2ccc3c(c2)N(C)C(=O)CS3)cc1C | -3 | -13* | -2 | 0
Cc1ccc(S(=O)(=O)N[C@H]2CC[C@@H](CC(=O)NCc3ccc(Cl)c(Cl)c3)O[C@@H]2CO)cc1 | -2 | -10 | nt | 0
COc1ccc(S(=O)(=O)Nc2ccc3c(c2)C(=O)N([C@@H](C)CO)C[C@H](C)[C@@H](CN(C)C(=O)Nc2ccc(F)cc2)OCCCC[C@@H](C)O3)cc1 | 1 | -2 | nt | -2
Cc1ccc(OCCOc2cccc3ccc(C)nc23)c([N+](=O)[O-])c1 | 0 | -21* | -3 | 1
Cc1ccc(-n2c(O)c(C=Nc3ccccc3-c3n[nH]c(=S)[nH]c3=O)c3ccccc3c2=O)cc1C | nt | -38* | -4 | -2
